{"source": "ChEMBL document CHEMBL1147690", "about": "“A cassette-dosing approach for improvement of oral bioavailability of dual TACE/MMP inhibitors” (Bioorg Med Chem Lett, 2006)", "key": {"Collagenase 3": {"molecular_target": "Collagenase 3 (Homo sapiens, UniProt P45452)", "experiment": "Binding affinity to recombinant MMP13"}, "[1]": {"molecular_target": "T1, Disintegrin and metalloproteinase domain-containing protein 17 (Homo sapiens, UniProt P78536)", "T1 sequence (P78536 whole entry, the tested form may be a part)": "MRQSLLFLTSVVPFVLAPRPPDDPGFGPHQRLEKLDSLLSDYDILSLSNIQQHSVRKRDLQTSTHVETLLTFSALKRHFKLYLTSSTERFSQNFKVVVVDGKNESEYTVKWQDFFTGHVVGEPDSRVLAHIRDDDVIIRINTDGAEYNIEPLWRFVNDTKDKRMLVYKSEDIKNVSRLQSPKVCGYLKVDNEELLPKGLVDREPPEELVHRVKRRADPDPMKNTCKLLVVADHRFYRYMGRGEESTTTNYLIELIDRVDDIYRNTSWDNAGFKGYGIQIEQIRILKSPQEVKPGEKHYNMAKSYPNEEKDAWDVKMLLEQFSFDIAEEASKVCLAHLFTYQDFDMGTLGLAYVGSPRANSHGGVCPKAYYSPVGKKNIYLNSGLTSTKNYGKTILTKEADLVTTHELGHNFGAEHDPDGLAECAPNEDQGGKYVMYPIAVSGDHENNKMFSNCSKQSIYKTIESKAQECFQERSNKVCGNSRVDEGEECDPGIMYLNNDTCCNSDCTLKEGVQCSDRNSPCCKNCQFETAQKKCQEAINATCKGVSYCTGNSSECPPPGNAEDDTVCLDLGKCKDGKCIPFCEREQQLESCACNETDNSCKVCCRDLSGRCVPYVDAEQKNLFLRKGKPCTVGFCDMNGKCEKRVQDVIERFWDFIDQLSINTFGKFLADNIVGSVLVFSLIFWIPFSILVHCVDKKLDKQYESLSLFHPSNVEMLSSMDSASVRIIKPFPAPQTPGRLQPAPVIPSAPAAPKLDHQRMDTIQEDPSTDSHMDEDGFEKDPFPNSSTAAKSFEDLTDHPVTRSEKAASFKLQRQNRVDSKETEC", "experiment": "Binding affinity to recombinant TACE"}, "[2]": {"molecular_target": "T1, Disintegrin and metalloproteinase domain-containing protein 17", "experiment": "Inhibition of LPS/interferon gamma-stimulated TNFalpha release from HPBMC", "format": "functional"}, "Interstitial collagenase": {"molecular_target": "T2, Interstitial collagenase (Homo sapiens, UniProt P03956)", "T2 sequence (P03956 whole entry)": "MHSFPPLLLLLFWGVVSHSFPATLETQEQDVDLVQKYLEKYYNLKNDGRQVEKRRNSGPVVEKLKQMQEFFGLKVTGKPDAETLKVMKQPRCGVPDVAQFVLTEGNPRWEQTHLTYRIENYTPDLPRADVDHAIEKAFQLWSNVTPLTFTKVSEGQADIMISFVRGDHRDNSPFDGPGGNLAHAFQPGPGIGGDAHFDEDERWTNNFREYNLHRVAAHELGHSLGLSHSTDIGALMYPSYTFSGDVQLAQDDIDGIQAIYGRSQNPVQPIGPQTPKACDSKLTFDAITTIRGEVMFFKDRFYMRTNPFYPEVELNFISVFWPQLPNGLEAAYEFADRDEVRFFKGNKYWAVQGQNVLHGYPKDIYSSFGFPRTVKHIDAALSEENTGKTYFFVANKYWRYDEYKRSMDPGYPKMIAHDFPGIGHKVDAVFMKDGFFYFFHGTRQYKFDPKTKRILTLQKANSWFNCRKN", "experiment": "Binding affinity to recombinant MMP1"}, "Stromelysin-1": {"molecular_target": "Stromelysin-1 (Homo sapiens, UniProt P08254)", "sequence (P08254 whole entry)": "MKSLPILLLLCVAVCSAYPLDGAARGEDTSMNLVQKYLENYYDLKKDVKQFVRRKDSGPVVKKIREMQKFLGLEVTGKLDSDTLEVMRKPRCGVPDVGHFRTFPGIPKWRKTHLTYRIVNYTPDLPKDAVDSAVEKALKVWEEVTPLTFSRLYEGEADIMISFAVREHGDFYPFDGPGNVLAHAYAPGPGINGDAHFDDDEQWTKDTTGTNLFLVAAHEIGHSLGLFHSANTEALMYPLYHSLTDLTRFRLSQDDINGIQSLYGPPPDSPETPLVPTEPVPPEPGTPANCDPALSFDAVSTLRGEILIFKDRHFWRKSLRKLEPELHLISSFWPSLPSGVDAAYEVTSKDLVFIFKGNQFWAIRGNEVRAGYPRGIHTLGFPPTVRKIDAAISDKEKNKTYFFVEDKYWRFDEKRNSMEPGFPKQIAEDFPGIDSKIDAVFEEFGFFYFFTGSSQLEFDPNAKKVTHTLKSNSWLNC", "experiment": "Binding affinity to recombinant MMP3", "how_it_was_run": "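Recombinant enzyme activity measured by a fluorimetric assay.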"}, "[3]": {"experiment": "Clearance in rat at 1 mg/kg, iv and 3 mg/kg, po", "format": "ADME, organism-based", "conditions": "in vivo", "how_it_was_run": "(§1)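 Conscious, permanently cannulated rats (n = 4) were dosed with a five-compound cassette or a single compound. Dosing was 1 mg/kg iv into the femoral vein (30% N-methyl-2-pyrrolidone in PEG 200) and 3 mg/kg po by gavage (3% ethanol in corn oil), in the same animals with a 48 h washout. Femoral-artery plasma was sampled for 24 h (iv) or 7 h (po), acetonitrile-precipitated and analysed by HPLC/MS.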"}, "[4]": {"experiment": "Volume of distribution in rat at 1 mg/kg, iv and 3 mg/kg, po", "format": "ADME, organism-based", "conditions": "in vivo, read-out: Vdss", "how_it_was_run": "as §1"}, "Rattus norvegicus": {"test_system": "Rattus norvegicus", "experiment": "Cmax in rat at 3 mg/kg, po normalized to 1 mg/kg", "format": "ADME, organism-based", "design": "dose 3 mg/kg, route oral", "conditions": "in vivo", "how_it_was_run": "as §1"}, "[5]": {"experiment": "Oral bioavailability in rat at 1 mg/kg, iv and 3 mg/kg, po", "format": "ADME, organism-based", "conditions": "in vivo", "how_it_was_run": "as §1"}}, "data": [{"smiles": "COc1ccc([C@@H](C(=O)N2CCCCC2)[C@H](CN2C(=O)N(C)C(C)(C)C2=O)C(=O)NO)cc1", "values": [{"measurement": "Ki", "setting": "Collagenase 3", "result": 19, "unit": "nM"}, {"measurement": "Ki", "setting": "[1]", "result": 321, "unit": "nM"}, {"measurement": "IC50", "setting": "[2]", "result": "> 10000", "unit": "nM"}, {"measurement": "Ki", "setting": "Interstitial collagenase", "result": 83, "unit": "nM"}, {"measurement": "Ki", "setting": "Stromelysin-1", "result": 187, "unit": "nM"}]}, {"smiles": "CNC(=O)[C@@H](NC(=O)[C@H](c1ccc(OC)cc1)[C@H](CN1C(=O)N(C)C(C)(C)C1=O)C(=O)NO)C(C)(C)C", "values": [{"measurement": "Ki", "setting": "Collagenase 3", "result": 3, "unit": "nM"}, {"measurement": "Ki", "setting": "[1]", "result": 57, "unit": "nM"}, {"measurement": "IC50", "setting": "[2]", "result": 484, "unit": "nM"}, {"measurement": "Ki", "setting": "Interstitial collagenase", "result": 0.7, "unit": "nM"}, {"measurement": "Ki", "setting": "Stromelysin-1", "result": 12, "unit": "nM"}]}, {"smiles": "CC[C@H](C(=O)NO)[C@H](C(=O)N1CCCC[C@H]1C(=O)NC)c1ccc(OC)cc1", "values": [{"measurement": "Ki", "setting": "Collagenase 3", "result": 7, "unit": "nM"}, {"measurement": "Ki", "setting": "[1]", "result": 8, "unit": "nM"}, {"measurement": "IC50", "setting": "[2]", "result": 836, "unit": "nM"}, {"measurement": "Ki", "setting": "Interstitial collagenase", "result": 25, "unit": "nM"}, {"measurement": "Ki", "setting": "Stromelysin-1", "result": 11, "unit": "nM"}]}, {"smiles": "CN1C(=O)N(C[C@H](C(=O)NO)[C@@H](CC2CCCC2)C(=O)N2CCCCC2)C(=O)C1(C)C", "values": [{"measurement": "Ki", "setting": "[1]", "result": 230, "unit": "nM"}, {"measurement": "IC50", "setting": "[2]", "result": "> 10000", "unit": "nM"}]}, {"smiles": "COc1ccc([C@@H](C(=O)N2CCCCC2)[C@H](CO)C(=O)NO)cc1", "values": [{"measurement": "Ki", "setting": "Collagenase 3", "result": 55, "unit": "nM"}, {"measurement": "Ki", "setting": "[1]", "result": 66, "unit": "nM"}, {"measurement": "IC50", "setting": "[2]", "result": "> 10000", "unit": "nM"}, {"measurement": "Ki", "setting": "Interstitial collagenase", "result": 213, "unit": "nM"}, {"measurement": "Ki", "setting": "Stromelysin-1", "result": 300, "unit": "nM"}]}, {"smiles": "CNC(=O)[C@@H]1CCCCN1C(=O)[C@H](c1ccc(OC)cc1)[C@H](CO)C(=O)NO", "values": [{"measurement": "Ki", "setting": "Collagenase 3", "result": 10, "unit": "nM"}, {"measurement": "Ki", "setting": "[1]", "result": 8, "unit": "nM"}, {"measurement": "IC50", "setting": "[2]", "result": "> 10000", "unit": "nM"}, {"measurement": "clearance", "setting": "[3]", "result": 23.2, "unit": "mL/min/kg"}, {"measurement": "Vd", "setting": "[4]", "result": 1.06, "unit": "L/kg"}, {"measurement": "Cmax", "setting": "Rattus norvegicus", "result": 38.1, "unit": "nM"}, {"measurement": "bioavailability", "setting": "[5]", "result": 8.4, "unit": "%"}, {"measurement": "Ki", "setting": "Interstitial collagenase", "result": 23, "unit": "nM"}]}, {"smiles": "CC[C@H](C(=O)NO)[C@H](C(=O)N1CCCC[C@H]1C(=O)NC)c1ccc(Cl)cc1", "values": [{"measurement": "Ki", "setting": "Collagenase 3", "result": 2, "unit": "nM"}, {"measurement": "Ki", "setting": "[1]", "result": 5, "unit": "nM"}, {"measurement": "IC50", "setting": "[2]", "result": 316, "unit": "nM"}, {"measurement": "clearance", "setting": "[3]", "result": 28.1, "unit": "mL/min/kg"}, {"measurement": "Vd", "setting": "[4]", "result": 16.7, "unit": "L/kg"}, {"measurement": "Cmax", "setting": "Rattus norvegicus", "result": 388.6, "unit": "nM"}, {"measurement": "bioavailability", "setting": "[5]", "result": 47.1, "unit": "%"}, {"measurement": "Ki", "setting": "Interstitial collagenase", "result": 0.7, "unit": "nM"}]}, {"smiles": "CNC(=O)[C@@H](NC(=O)C(c1ccc(OC)cc1)C(CO)C(=O)NO)C(C)(C)C", "note": "(single isomer, unassigned)", "values": [{"measurement": "Ki", "setting": "Collagenase 3", "result": 0.5, "unit": "nM"}, {"measurement": "IC50", "setting": "[2]", "result": 48, "unit": "nM"}, {"measurement": "clearance", "setting": "[3]", "result": 10, "unit": "mL/min/kg"}, {"measurement": "Vd", "setting": "[4]", "result": 0.34, "unit": "L/kg"}, {"measurement": "Cmax", "setting": "Rattus norvegicus", "result": 42.7, "unit": "nM"}, {"measurement": "bioavailability", "setting": "[5]", "result": 3.2, "unit": "%"}, {"measurement": "Ki", "setting": "Interstitial collagenase", "result": 1, "unit": "nM"}]}]}
